In ChEMBL document CHEMBL1147229, “Isolation and characterization of new epothilone analogues from recombinant Myxococcus xanthus fermentations” (J Nat Prod, 2003):

Tests used:
Type in all cases: functional, cell-based
SF-268 = assay: Cytotoxicity against human SF268 cells after 3 days by SRB assay; conditions: SF-268, 72 h
How it was run: (§1)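 Cells kept in RPMI-1640 with 2 mM L-glutamine, 25 mM HEPES and 10% FBS at 37 °C, 5% CO2. Seeding per well: MCF-7 5000, NCI/ADR 7500, NCI-H460 5000, SF-268 7500; 24 h adherence. Compound at 0.001 to 1000 nM, triplicate wells, 3 days. TCA fixation 1 h at 4 °C, 0.2% SRB 20 min, bound dye extracted in 10 mM Tris, absorbance at 515 nm.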

MCF7 = assay: Cytotoxicity against human MCF7 cells after 3 days by SRB assay; conditions: MCF7, 72 h; how it was run: as §1
NCI-H460 = assay: Cytotoxicity against human NCI-H460 cells after 3 days by SRB assay; conditions: NCI-H460, 72 h; how it was run: as §1
[1] = Cytotoxicity against human NCI/ADR cells after 3 days by SRB assay; conditions: NCI/ADR-RES, 72 h; how it was run: as §1

CC1=C/C[C@@H](/C(C)=C/c2csc(C)n2)OC(=O)C[C@H](O)C(C)(C)C(=O)[C@H](C)[C@@H](O)[C@@H](C)C\C=C\1
IC50 (SF-268): 92 nM
IC50 (MCF7): 47 nM
IC50 (NCI-H460): 47 nM
IC50 [1]: 250 nM

CC1=C/C[C@@H](/C(C)=C/c2csc(C)n2)OC(=O)C[C@H](O)C(C)C(=O)[C@H](C)[C@@H](O)[C@@H](C)C\C=C\1 (stereo not given in full)
IC50 (SF-268): 390 nM
IC50 (MCF7): 250 nM
IC50 (NCI-H460): 345 nM
IC50 [1]: 395 nM

C/C1=C/C[C@@H](/C(C)=C/c2csc(C)n2)OC(=O)C[C@H](O)C(C)(C)C(=O)[C@H](C)[C@@H](O)[C@@H](C)C(=O)CC1
IC50 (SF-268): > 1000 nM
IC50 (MCF7): 500 nM
IC50 (NCI-H460): > 1000 nM
IC50 [1]: > 1000 nM

C/C(=C\c1csc(C)n1)[C@@H]1C/C=C\CCC[C@H](C)[C@H](O)[C@@H](C)C(=O)C(C)(C)[C@@H](O)CC(=O)O1 [EPOTHILONE C]
IC50 (SF-268): 340 nM
IC50 (MCF7): 97 nM
IC50 (NCI-H460): 280 nM
IC50 [1]: 310 nM

C/C1=C/C[C@@H](/C(C)=C/c2csc(C)n2)OC(=O)C[C@H](O)C(C)(C)C(=O)[C@H](C)[C@@H](O)[C@@H](C)CCC1 [EPOTHILONE D]
IC50 (SF-268): 18 nM
IC50 (MCF7): 16 nM
IC50 (NCI-H460): 30 nM
IC50 [1]: 44 nM
